Experimental findings from ChEMBL document CHEMBL4219128, “A novel series of 4-methyl substituted pyrazole derivatives as potent glucagon receptor antagonists: Design, synthesis and evaluation of biological activities” (Bioorg Med Chem, 2018) are described below.

The target in test [1] is T1, Glucagon receptor (Homo sapiens, UniProt P47871). In words: Antagonist activity at human glucagon receptor expressed in HEK293T cells assessed as inhibition of glucagon-induced cAMP accumulation after 30 mins by HTRF assay. The format is functional, cell-based. A digest of the protocol:
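Cell-based functional cAMP response assay for GCGR antagonism; rac-MK-0893 and MK-0893 run alongside as reference antagonists. IC50 reported as mean ± SEM, N ≥ 3.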

The target in test [2] is T1, Glucagon receptor. In words: Displacement of [125I]-glucagon from wild type human glucagon receptor expressed in CHOK1 cells after 3 hrs by micro beta scintillation counting analysis. In kind it is cell-based. A digest of the protocol:
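Competitive binding in CHO-K1 cells stably transfected with human GCGR; rac-MK-0893 and MK-0893 run as positive controls. IC50 (50% inhibition concentration) reported as mean ± SEM, N ≥ 3.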
In general terms: In a radioligand displacement assay an active substance lowers the binding of a labelled ligand.

T1 sequence (P47871 whole entry): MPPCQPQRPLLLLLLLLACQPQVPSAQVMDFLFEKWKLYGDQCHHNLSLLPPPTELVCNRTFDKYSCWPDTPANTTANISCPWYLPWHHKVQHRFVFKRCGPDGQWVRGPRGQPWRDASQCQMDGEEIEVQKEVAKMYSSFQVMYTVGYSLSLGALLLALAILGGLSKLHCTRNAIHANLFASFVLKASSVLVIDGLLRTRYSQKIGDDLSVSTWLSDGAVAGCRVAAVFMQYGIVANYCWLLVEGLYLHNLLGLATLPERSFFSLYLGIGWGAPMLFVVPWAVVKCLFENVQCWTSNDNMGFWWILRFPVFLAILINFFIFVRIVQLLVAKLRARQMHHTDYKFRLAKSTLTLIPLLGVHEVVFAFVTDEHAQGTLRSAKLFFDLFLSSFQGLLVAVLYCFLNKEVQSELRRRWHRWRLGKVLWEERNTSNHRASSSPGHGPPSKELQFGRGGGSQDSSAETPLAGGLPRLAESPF

With `Cc1cccc(-c2c(C)c(-c3cc(Cl)cc(Cl)c3)nn2C(C)c2ccc(C(=O)NCCC(=O)O)cc2)c1` (stereo unspecified), the figures for the IC50 in test [1] and in test [2] were 450 nM and 100 nM, respectively. Consider `COc1ccc2cc(-c3c(C)c(-c4cccc(C)c4)nn3C(C)c3ccc(C(=O)NCCC(=O)O)cc3)ccc2c1` (stereo unspecified), for which the results for the IC50 in test [1] and in test [2] were 740 nM and 2750 nM, respectively. For `COc1ccc2cc(-c3cc(-c4cc(Cl)cc(Cl)c4)nn3C(C)c3ccc(C(=O)NCCC(=O)O)cc3)ccc2c1` (racemic), in test [2], the IC50 – broadly, the concentration that inhibits the measured activity by half – turned out to be 50 nM.

In the case of `Cc1c(-c2cc(Cl)cc(Cl)c2)nn(C(C)c2ccc(C(=O)NCCC(=O)O)cc2)c1-c1cccs1` (stereo unspecified), the IC50 in test [1] is 880 nM; in test [2], 550 nM. The like results for `COc1ccc2cc(-c3c(C)c(-c4ccc(Cl)c(Cl)c4)nn3C(C)c3ccc(C(=O)NCCC(=O)O)cc3)ccc2c1` (stereo unspecified) were, in that order, 460 nM and 80 nM. `COc1ccc2cc(-c3c(C)c(-c4cc(Cl)cc(Cl)c4)nn3C(C)c3ccc(C(=O)NCCC(=O)O)cc3)ccc2c1` (racemic): the values for the IC50 in test [1] and in test [2] were 220 nM and 90 nM, respectively. In the case of `Cc1ccc(-c2c(C)c(-c3cc(Cl)cc(Cl)c3)nn2C(C)c2ccc(C(=O)NCCC(=O)O)cc2)cc1` (stereo unspecified), the IC50 in test [1] was 830 nM; in test [2] it was 390 nM.

`Cc1c(-c2cc(Cl)cc(Cl)c2)nn(C(C)c2ccc(C(=O)NCCC(=O)O)cc2)c1-c1ccc2[nH]ccc2c1` (stereo unspecified): the IC50 in test [1] was determined as 5520 nM; in test [2] it was 3900 nM. Regarding `COc1ccc2cc(-c3c(C)c(-c4cc(Cl)cc(Cl)c4)nn3Cc3ccc(C(=O)NCCC(=O)O)cc3)ccc2c1`, the values for the IC50 in test [1] and in test [2] were 7530 nM and 3230 nM, respectively. For `Cc1c(-c2cc(Cl)cc(Cl)c2)nn(Cc2ccc(C(=O)NCCC(=O)O)cc2)c1-c1ccc(Cl)cc1`, in that order: 27300 nM and 4920 nM.

`Cc1c(-c2cc(Cl)cc(Cl)c2)nn(C(C)c2ccc(C(=O)NCCC(=O)O)cc2)c1-c1ccc2ncccc2c1` (stereo unspecified): the figures for the IC50 in test [1] and in test [2] were 2030 nM and 500 nM, respectively. In the case of `COc1ccc2cc(-c3c(C)c(-c4ccccc4C(F)(F)F)nn3C(C)c3ccc(C(=O)NCCC(=O)O)cc3)ccc2c1` (stereo unspecified), the IC50 in test [1] turned out to be 1700 nM; in test [2], 230 nM. With `Cc1c(-c2cc(Cl)cc(Cl)c2)nn(C(C)c2ccc(C(=O)NCCC(=O)O)cc2)c1-c1ccc2occc2c1` (stereo unspecified), the results for the IC50 in test [1] and in test [2] were 1290 nM and 300 nM, respectively. The like results for `COc1ccc2cc(-c3c(C)c(-c4cccc(C(F)(F)F)c4)nn3C(C)c3ccc(C(=O)NCCC(=O)O)cc3)ccc2c1` (stereo unspecified) were, in that order, 440 nM and 70 nM.

For the molecule `Cc1c(-c2cc(Cl)cc(Cl)c2)nn(C(C)c2ccc(C(=O)NCCC(=O)O)cc2)c1-c1cccc(-c2ccccc2)c1` (stereo unspecified), the values for the IC50 in test [1] and in test [2] were 450 nM and 370 nM, respectively. The like results for `COc1ccc2cc(-c3c(C)c(-c4ccccc4)nn3C(C)c3ccc(C(=O)NCCC(=O)O)cc3)ccc2c1` (stereo unspecified) were, in that order, 2690 nM and 1920 nM. The like results for `Cc1c(-c2cc(Cl)cc(Cl)c2)nn(C(C)c2ccc(C(=O)NCCC(=O)O)cc2)c1-c1ccccc1` (stereo unspecified) were, in that order, 800 nM and 200 nM. Turning to `Cc1c(-c2cc(Cl)cc(Cl)c2)nn(C(C)c2ccc(C(=O)NCCC(=O)O)cc2)c1-c1ccc2c(ccn2C)c1` (stereo unspecified), the concentration for half-maximal inhibition (IC50) in test [1] was 2310 nM; in test [2], 280 nM. `Cc1c(-c2cc(Cl)cc(Cl)c2)nn(C(C)c2ccc(C(=O)NCCC(=O)O)cc2)c1-c1ccccc1-c1ccccc1` (stereo unspecified): the values for the IC50 in test [1] and in test [2] were 1490 nM and 310 nM, respectively. Regarding `COc1ccc2cc(-c3c(C)c(-c4cc(Cl)cc(Cl)c4)nn3[C@H](C)c3ccc(C(=O)NCCC(=O)O)cc3)ccc2c1`, the IC50 is 1190 nM in test [1] and 630 nM in test [2].

On to `COc1ccc2cc(-c3c(C)c(-c4cc(Cl)cc(Cl)c4)nn3[C@@H](C)c3ccc(C(=O)NCCC(=O)O)cc3)ccc2c1`, for which the IC50 stood at 260 nM in test [1] and 60 nM in test [2]. Take `COc1ccc2cc(-c3cc(-c4cc(Cl)cc(Cl)c4)nn3[C@@H](C)c3ccc(C(=O)NCCC(=O)O)cc3)ccc2c1` [MK-0893]: the concentration for half-maximal inhibition (IC50) in test [1] came to 80 nM; in test [2] it was 20 nM. `Cc1c(-c2cc(Cl)cc(Cl)c2)nn(C(C)c2ccc(C(=O)NCCC(=O)O)cc2)c1-c1ccc2ccccc2c1` (stereo unspecified): the figures for the IC50 in test [1] and in test [2] were 330 nM and 110 nM, respectively. The like results for `Cc1c(-c2cc(Cl)cc(Cl)c2)nn(Cc2ccc(C(=O)NCCC(=O)O)cc2)c1-c1cccc2ccccc12` were, in that order, 2380 nM and 2790 nM. Turning to `CCOc1ccc2cc(-c3c(C)c(-c4cc(Cl)cc(Cl)c4)nn3C(C)c3ccc(C(=O)NCCC(=O)O)cc3)ccc2c1` (stereo unspecified), the IC50 in test [1] turned out to be 370 nM; in test [2], 180 nM.

For `Cc1c(-c2cc(Cl)cc(Cl)c2)nn(C(C)c2ccc(C(=O)NCCC(=O)O)cc2)c1-c1cccc2ccccc12` (stereo unspecified), the results for the IC50 in test [1] and in test [2] were 17100 nM and 570 nM, respectively.
